# From PubChem BioAssay
# In the library only some 3.5% were active in any assay of this set; here they are far more common.
# MrgX1 PAM: allosterically activates human MrgX1 receptor signaling. B-score at 10 µM. MrgX1-HEK293, Fluo-4 calcium flux, FDSS; hits give high values. Q96LB2. hit rate 0.63% among 310,000;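 active = plate-corrected calcium response at least 3 library SD above typical, normal starting fluorescence, not activating the receptor alone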;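 also: compound read alongside a low EC10 to EC30 dose of BAM8-22 agonist; peak minus trough fluorescence over baseline measured at the second addition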
# Target sequence (Q96LB2 whole entry, looked up): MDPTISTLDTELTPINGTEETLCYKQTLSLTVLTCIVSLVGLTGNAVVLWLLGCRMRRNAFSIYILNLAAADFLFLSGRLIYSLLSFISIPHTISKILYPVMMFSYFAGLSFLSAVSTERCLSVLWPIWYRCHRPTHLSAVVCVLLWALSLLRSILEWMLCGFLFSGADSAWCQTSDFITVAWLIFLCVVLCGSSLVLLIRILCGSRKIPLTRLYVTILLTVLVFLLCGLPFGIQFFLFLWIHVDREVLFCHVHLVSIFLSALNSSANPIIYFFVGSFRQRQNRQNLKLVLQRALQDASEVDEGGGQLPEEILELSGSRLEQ
# RGS4 block: inhibitors of human RGS4. P49798. hit rate 0.45% among 310,000. B-score at 10 µM. HEK293 M3R/RGS4 inducible, Fluo-4 calcium flux; hits give high values; triggered by carbachol at its EC20;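 active = B-score, a plate-corrected calcium signal, over three deviations above library mean, with baseline fluorescence within five deviations of library mean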;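 also: RGS4 expression induced by doxycycline in cells with stable M3 receptor; B-score is computed from the integrated fluorescence ratio over baseline after carbachol; higher B-score means a larger calcium signal and so more RGS4 inhibition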
# Target sequence (P49798 whole entry, looked up): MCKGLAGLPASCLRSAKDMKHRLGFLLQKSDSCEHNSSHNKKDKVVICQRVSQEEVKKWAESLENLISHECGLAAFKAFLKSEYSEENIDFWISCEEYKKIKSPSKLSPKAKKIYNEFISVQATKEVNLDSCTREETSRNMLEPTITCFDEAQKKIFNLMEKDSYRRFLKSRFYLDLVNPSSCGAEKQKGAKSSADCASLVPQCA
# MrgX1 agonist: agonists of human MrgX1 receptor; MrgX1-HEK293 cells, Fluo-4 calcium fluorescence, agonist mode; hits give high values; hit rate 0.44% among 310,000; B-score at 10 µM; AID 588627; Q96LB2;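 active = calcium response B-score plate-corrected fluorescence ratio at least 3 library SD, with starting fluorescence B-score inside 5 SD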
#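 System: HEK293 cells stably expressing human MrgX1 receptor; Dosing: test compound in the initial addition of three; Schedule: overnight plating, then 30 min 37 °C plus 30 min room-temperature dye loading; Detection: kinetic calcium dye fluorescence, Fluo-4 NW; Controls: per-plate positive and negative controls for Z′ factor.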
# RGS4 act: potentiators or activators of RGS4; AID 463111; hit rate 0.92% among 310,000; HEK293 M3R/inducible RGS4, carbachol calcium flux Fluo4; hits give low values; B-score at 10 µM;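 active = B-score of the integrated calcium signal more than 4 SD below the library mean, with starting fluorescence not abnormally high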;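 also: negative B-score means reduced calcium response which marks RGS4 activation or potentiation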
#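 Material: M3R-expressing HEK293 line, RGS4 induced by doxycycline | Schedule: Overnight RGS4 induction, 30 min dye load 37 °C, 20 min compound RT | Measured by: Fluo4 fluorescence kinetic imaging of calcium | Read-out: Integrated calcium ratio converted to B score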
# MrgX1 antag: human MrgX1 receptor antagonism, primary screen; Q96LB2; MRGX1-HEK293 calcium flux, Fluo-4, BAM8-22 antagonism; hits give low values; B-score at 10 µM; hit rate 1.3% among 310,000; AID 588676;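 active = calcium-response B-score plate-corrected more than 3 library SD below zero, starting fluorescence within 5 deviations, no agonist response on first addition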;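 also: peak minus trough fluorescence over baseline after final BAM8-22 challenge near maximal dose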
# MrgX1 ant reconf: reconfirmed antagonist of human MrgX1 receptor signaling; shares compounds with MrgX1 antag; MrgX1-HEK293, BAM8-22 calcium flux, Fluo-4; hits give low values; remaining BAM8-22 calcium response % of control (hits give low values), % at 10 µM; hit rate 19% among 2,300; AID 602420;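 active = remaining agonist calcium response no higher than 100% minus 3 SD of agonist-only control wells, with starting fluorescence near control levels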;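 also: agonist BAM8-22 given at a near maximal EC90 to ECmax level; peak minus minimum fluorescence divided by baseline after agonist addition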
# HEK293 Ca flux: MrgX1 antagonist counter-screen hit in parental HEK293 cells | shares compounds with MrgX1 antag | Fluo-4 calcium fluorescence, FDSS | fluorescence ratio F(max-min)/F0 at 10 µM | hit rate 2% among 4,000 | AID 624111;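 active = duplicate-averaged calcium fluorescence ratio at least three times the standard deviation of buffer wells, a nonspecific response in parental cells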
# HEK293 Ca counter: counter-screen for MrgX1 allosteric activators: effect in parental HEK293 cells | shares compounds with MrgX1 antag | parental HEK293 calcium flux, Fluo-4 fluorescence ratio; hits give high values | fluorescence ratio F(max-min)/F0 at 10 µM | hit rate 0.4% among 4,000;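 active = calcium fluorescence ratio, averaged over duplicates, at least 3 SD of the buffer-well ratio, meaning a nonspecific response in receptor-free cells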;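 also: untransfected parental HEK293 lacking MrgX1 used as counterscreen for MrgX1 allosteric activators; fluorescence change taken during the second addition on a kinetic imager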
# HEK293 Ca cntr2: counter-screen for MrgX1 activators: effect in parental HEK293 cells; AID 624115; fluorescence ratio F(max-min)/F0 at 10 µM; hit rate 8.7% among 4,000; shares compounds with MrgX1 antag; Fluo-4 calcium fluorescence (FDSS); hits give high values;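 active = calcium fluorescence ratio at least three times the spread of buffer wells, meaning a non-specific response in parental cells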
# Numbers without * were called inactive; i = inactive; · = not tested or not shown.
SMILES,MrgX1 PAM,RGS4 block,MrgX1 agonist,RGS4 act,MrgX1 antag,MrgX1 ant reconf,HEK293 Ca flux,HEK293 Ca counter,HEK293 Ca cntr2
COc1ccc2c(c1OC)C(=O)OC2Nc1ccccc1S(=O)(=O)C(F)F (stereo not given),i,i,i,i,-4.7*,i,i,i,i
O=C(CN1C(=O)NC2(CCCc3ccccc32)C1=O)N1CCc2ccccc2C1 (stereo not given),i,i,i,i,-9.3*,85%*,i,i,i
N#Cc1c(-c2ccccc2)nc2n1CCS2,i,i,i,i,i,·,·,·,·
COc1ccc(/C=C(/NC(=O)c2ccccc2)C(=O)NC2CCS(=O)(=O)C2)cc1 (stereo not given),i,i,i,i,i,·,·,·,·
NC(=O)c1csc(-c2ccncc2)n1,i,i,i,i,-5.6*,i,i,i,i
CCN(CC)C(=O)c1sc2c(c1C)c(=O)n(-c1ccc(C)c(C)c1)c(=O)n2CC(=O)NCC1CCCO1 (stereo not given),i,i,i,i,i,·,·,·,·
CC1=CC(=O)C(C(C)C)=C/C1=N/OS(=O)(=O)c1ccccc1,i,i,i,-8.2*,-14*,i,i,i,i
CCOC(=O)Cc1csc(SC(C)C(=O)NC2CCCCC2C)n1 (stereo not given),i,i,i,i,-5.3*,85%*,i,i,i
Cc1cccc(NC(=O)c2oc3ccc(S(=O)(=O)N4CCOCC4)cc3c2C)c1C,i,i,i,i,-4.8*,i,i,i,i
Cc1ccc(-c2nnc(SCC(N)=O)n2C)cc1,i,i,i,i,-4.9*,i,i,i,i
CCCN1CCN(CCCNC(=O)c2cc3c(=O)oc4ccc(C)cc4c3s2)CC1,i,i,i,i,i,·,·,·,·
CCOc1ncccc1C(=O)OCC(=O)Nc1ccc(C(N)=O)cc1,i,i,i,i,i,·,·,·,·
O=C(Cn1cnc2c(oc3ccccc32)c1=O)c1ccccc1,i,i,i,i,-8.2*,i,i,i,i
CC(=O)Nc1ccc(NC(=O)CCc2nc3sc4c(c3c(=O)[nH]2)CCCC4)cc1,i,i,i,i,-4.6*,i,i,i,i
O=C(COC(=O)C1(c2cccc(F)c2)CCCC1)NCc1ccc2c(c1)OCO2,i,i,i,i,i,·,·,·,·
CCCCC(=O)Nc1ccc(C(=O)N(CC)c2ccccc2C)cc1,i,i,i,i,-7*,i,i,i,i
CN(C)c1ccnc2sc3c(=O)n(-c4ccccc4)cnc3c12,i,i,i,i,-4.6*,i,i,i,i
Cc1cccc(C)c1NC(=S)N(CCCN1CCOCC1)Cc1cccnc1,i,i,i,i,-4.9*,i,i,i,i
Oc1cc(Br)ccc1C=Nc1ccc(N2CCCCC2)cc1,i,i,i,i,i,·,·,·,·
CC(C)(C)c1cccc(Oc2nn[nH]n2)c1,i,i,i,i,-6.9*,i,i,i,i
NC(=O)C1CCN(C(=O)C2CCC(=O)N(CC3CCCCC3)C2)CC1 (stereo not given),i,i,i,i,i,·,·,·,·
O=[N+]([O-])c1cncc([N+](=O)[O-])c1Nc1ccccc1Cl,i,i,i,i,i,·,·,·,·
c1ccc(CCN2CCN=C2Nc2ccccc2)cc1,i,i,i,i,i,·,·,·,·
